Assay results reported in ChEMBL document CHEMBL1148251, “Syntheses of sphingosine-1-phosphate analogues and their interaction with EDG/S1P receptors” (Bioorg Med Chem Lett, 2004).

Key:
Assay type in all cases: cell-based
[1] = molecular target: Sphingosine 1-phosphate receptor 1 (Homo sapiens) (UniProt P21453); test: Percent binding affinity to displace radioligand [3H]SIP from Sphingosine 1-phosphate receptor Edg-1 expressed in CHO cells
How it was run: (§1)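 Whole transfected CHO cells (Edg-1, Edg-3 or Edg-5; mock-transfected control), confluent, rinsed twice in ice-cold buffer (20 mM Tris–HCl pH 7.5, 100 mM NaCl, 15 mM NaF, 0.4% BSA), then held on ice 90 min with 2 nM [3H]-S1P ± 1 µM test ligand. Unbound label washed off, cells solubilized in SDS/NaOH/Na2CO3, bound radioactivity counted by liquid scintillation; duplicate determinations, mean ± SD.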

[2] = molecular target: Sphingosine 1-phosphate receptor 2 (Homo sapiens) (UniProt O95136); test: Percent binding affinity to displace radioligand [3H]-SIP from EDG-5/S1P2 receptors expressed in CHO cells; how it was run: as §1
Sphingosine 1-phosphate receptor 2 (Homo sapiens), sequence (O95136 whole entry): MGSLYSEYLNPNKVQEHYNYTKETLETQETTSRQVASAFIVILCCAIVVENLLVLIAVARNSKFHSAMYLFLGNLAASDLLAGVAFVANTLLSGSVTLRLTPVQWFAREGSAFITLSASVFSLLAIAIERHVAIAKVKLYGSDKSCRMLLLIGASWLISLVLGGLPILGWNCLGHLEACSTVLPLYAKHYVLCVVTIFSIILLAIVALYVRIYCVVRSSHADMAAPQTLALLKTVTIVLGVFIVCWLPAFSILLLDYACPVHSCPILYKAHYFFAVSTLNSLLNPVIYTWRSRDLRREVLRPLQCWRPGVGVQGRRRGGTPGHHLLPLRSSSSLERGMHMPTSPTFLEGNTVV

[3] = molecular target: Sphingosine 1-phosphate receptor 3 (Homo sapiens) (UniProt Q99500); test: Percent binding affinity to displace radioligand [3H]SIP from EDG-3/S1P3 receptors expressed in CHO cells; how it was run: as §1
Sphingosine 1-phosphate receptor 3 (Homo sapiens), sequence (Q99500 whole entry): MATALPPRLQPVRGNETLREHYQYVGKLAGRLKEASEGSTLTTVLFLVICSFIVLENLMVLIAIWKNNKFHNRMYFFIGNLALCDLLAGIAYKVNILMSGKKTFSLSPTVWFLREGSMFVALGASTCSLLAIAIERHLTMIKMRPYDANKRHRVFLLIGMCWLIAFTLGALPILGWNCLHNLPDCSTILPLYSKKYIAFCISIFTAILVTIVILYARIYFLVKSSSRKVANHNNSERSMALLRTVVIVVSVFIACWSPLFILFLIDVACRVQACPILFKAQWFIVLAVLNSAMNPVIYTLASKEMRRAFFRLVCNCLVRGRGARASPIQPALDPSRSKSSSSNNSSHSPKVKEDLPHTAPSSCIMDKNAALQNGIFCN

Sphingosine 1-phosphate receptor 1 (Homo sapiens), sequence (P21453 whole entry): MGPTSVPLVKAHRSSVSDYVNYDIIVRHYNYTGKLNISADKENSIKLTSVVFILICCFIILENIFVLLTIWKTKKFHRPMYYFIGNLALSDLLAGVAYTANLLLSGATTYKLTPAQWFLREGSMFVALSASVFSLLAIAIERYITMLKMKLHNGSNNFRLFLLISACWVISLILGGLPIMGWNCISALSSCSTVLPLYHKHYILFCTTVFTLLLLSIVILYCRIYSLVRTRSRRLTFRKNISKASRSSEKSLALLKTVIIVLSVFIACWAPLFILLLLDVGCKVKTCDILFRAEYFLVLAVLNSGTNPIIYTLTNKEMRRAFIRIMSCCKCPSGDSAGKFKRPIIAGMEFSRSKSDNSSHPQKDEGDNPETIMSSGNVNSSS

Row | Structure (SMILES) | % binding [1] [%] | % binding [2] [%] | % binding [3] [%]
1 | CCCCCCCCCCCCC/C=C/[C@@H](O)[C@H](COP(=O)(O)O)NC | 55.1 |  | 
2 | CCCCCCCCCCCCCC[C@@H](N)COP(=O)(O)O |  | 84 | 82
3 | CCCCCCCCCCCCC/C=C/[C@@H](O)[C@H](COP(=O)(O)O)NCC | 51.4 |  | 
